According to ChEMBL document CHEMBL5653630, “Activation of the p53-MDM4 regulatory axis defines the anti-tumour response to PRMT5 inhibition through its role in regulating cellular splicing” (Sci Rep, 2018):
Calls of active or inactive are those of the source. The calls are words filed in the database; no cut-off is given here.

Key:
SCaBER = assay: Antiproliferative activity against human SCaBER cells assessed as cell growth inhibition incubated for 6 days by celltiter-glo assay; type: functional; details: 144 h, time 6 day
JeKo-1 = assay: Induction of cell cycle arrest in human JeKo-1 cells assessed as increase in 2n cell population measured upto 5000 nM measured for 3 days by propidium iodide staining based flow cytometric analysis; type: functional; details: time 3.0 day
JVM-2 = assay: Induction of apoptosis in human JVM-2 cells assessed as dead cells incubated for 6 days by annexin-V/FITC propidium iodide staining based flow cytometry analysis; type: functional, cell-based; details: dose <= 5000.0 nM, time 6.0 day
Z-138 [1] = assay: In vivo inhibition of PRMT5 in human Z138 cells xenografted in mouse assessed as increase in GADD45A expression at 100 mg/kg, po BID measured for 7 days; type: functional, organism-based; details: time 7.0 day
Z-138 [2] = assay: In vivo inhibition of PRMT5 in human Z138 cells xenografted in mouse assessed as increase in PHLDA3 expression at 100 mg/kg, po BID measured for 7 days; type: functional, organism-based; details: time 7.0 day
JAR = assay: Antiproliferative activity against human JAR cells assessed as cell growth inhibition incubated for 10 days; type: functional; details: 240 h, time 10 day
How it was run: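 Eurofins-panel 10-day assay in 384-well plates. Cells grown in RPMI-1640 with 10% FBS, 2 mM L-alanyl-L-glutamine and 1mM Na pyruvate, or a special medium, at 37°C in 5% CO₂. Compound added 24 h after seeding, 10-point 3.16-fold series in 0.1% DMSO. Medium replaced and compound re-dosed at 168 h. Nuclei fixed and stained after 240 h, then imaged to give a relative cell count. gIC50 is the concentration giving growth midway between untreated and time-zero counts, from a 4-parameter fit.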

SW1417 = assay: Antiproliferative activity against human SW1417 cells assessed as cell growth inhibition incubated for 10 days; type: functional; details: SW1417, 240 h, time 10 day
DB = assay: Antiproliferative activity against human DB cells assessed as cell growth inhibition incubated for 10 days; type: functional; details: 240 h, time 10 day
How it was run: (§1)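 Outsourced panel run in 384-well plates. Cells were grown in RPMI-1640/10% FBS or a special medium at 37°C, 5% CO2. Compound was added 24 h after seeding as a 10-point, 3.16-fold series in 0.1% DMSO. Medium was refreshed and cells re-dosed at 168 h, with a time-zero plate kept. At 240 h cells were fixed, nuclei stained and imaged. gIC50 is growth midway between untreated and time zero, from a 4-parameter fit.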

SR = assay: Antiproliferative activity against human SR cells assessed as cell growth inhibition incubated for 10 days; type: functional; details: 240 h, time 10 day
AN3-CA = assay: Antiproliferative activity against human AN3-CA cells assessed as cell growth inhibition incubated for 10 days; type: functional; details: 240 h, time 10 day
How it was run: (§2)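 Cells kept in RPMI-1640 with 10% FBS, 2 mM L-alanyl-L-glutamine and 1 mM Na pyruvate (or a special medium) at 37°C, 5% CO2. Compound added 24 h after seeding, 10 concentrations in 3.16-fold dilution, 0.1% DMSO final. Medium replaced and cells re-dosed at 168 h; 240 h incubation. Nuclei fixed, dye-stained and imaged. gIC50 = growth midway between untreated and time-zero cell counts, from a 4-parameter fit.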

HEC-1-A = assay: Antiproliferative activity against human HEC-1-A cells assessed as cell growth inhibition incubated for 10 days; type: functional; details: 240 h, time 10 day; how it was run: as §1
KLE = assay: Antiproliferative activity against human KLE cells assessed as cell growth inhibition incubated for 10 days; type: functional; details: 240 h, time 10 day
How it was run: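 Cells grown in RPMI-1640 with 10% FBS, 2 mM L-alanyl-L-glutamine and 1 mM Na pyruvate (or special medium) at 37°C, 5% CO2. Compound was added 24 h after seeding, with a parallel time-zero plate. Medium was replaced and the compound re-dosed at 168 h. Dosing used 10 concentrations (3.16-fold dilutions, 0.1% DMSO) over a 240 h incubation. Nuclei were stained and imaged. gIC50 is growth midway between untreated and time-zero, from a 4-parameter fit.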

AGS = assay: Antiproliferative activity against human AGS cells assessed as cell growth inhibition incubated for 10 days; type: functional; details: 240 h, time 10 day; how it was run: as §2
SW1088 = assay: Antiproliferative activity against human SW1088 cells assessed as cell growth inhibition incubated for 10 days; type: functional; details: SW1088, 240 h, time 10 day
786-0 = assay: Antiproliferative activity against human 786-0 cells assessed as cell growth inhibition incubated for 10 days; type: functional; details: 786-0, 240 h, time 10 day; how it was run: as §2
Hs 294T = assay: Antiproliferative activity against human Hs294T cells assessed as cell growth inhibition incubated for 10 days; type: functional; details: 240 h, time 10 day
How it was run: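 Eurofins panel, 384-well. Cells kept in RPMI-1640 with 10% FBS, 2 mM L-alanyl-L-glutamine and 1 mM Na pyruvate, or in a special medium, at 37°C under 5% CO2. Compound added 24 h after seeding as 10 concentrations in 3.16-fold steps, 0.1% DMSO final. Medium replaced and compound re-dosed at 168 h. After 240 h, cells fixed and nuclei stained for imaging. gIC50 = growth midway between untreated cells and time-zero count.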

SK-MEL3 = assay: Antiproliferative activity against human SK-MEL3 cells assessed as cell growth inhibition incubated for 10 days; type: functional; details: SK-MEL3, 240 h, time 10 day
A-375 = assay: Antiproliferative activity against human A-375 cells assessed as cell growth inhibition incubated for 10 days; type: functional; details: A-375, 240 h, time 10 day; how it was run: as §2
MC-IXC = assay: Antiproliferative activity against human MC-IXC cells assessed as cell growth inhibition incubated for 10 days; type: functional; details: 240 h, time 10 day
SK-N-DZ = assay: Antiproliferative activity against human SK-N-DZ cells assessed as cell growth inhibition incubated for 10 days; type: functional; details: 240 h, time 10 day
OVCAR-3 = assay: Antiproliferative activity against human OVCAR-3 cells assessed as cell growth inhibition incubated for 10 days; type: functional; details: OVCAR-3, 240 h, time 10 day
PANC-1 = assay: Antiproliferative activity against human PANC-1 cells assessed as cell growth inhibition incubated for 10 days; type: functional; details: PANC-1, 240 h, time 10 day
[3] = Antiproliferative activity against human BM-1604 cells assessed as cell growth inhibition incubated for 10 days; type: functional; details: BM-1604, 240 h, time 10 day; how it was run: as §2
MES-SA = assay: Antiproliferative activity against human MES-SA cells assessed as cell growth inhibition incubated for 10 days; type: functional; details: 240 h, time 10 day
A204 = assay: Antiproliferative activity against human A204 cells assessed as cell growth inhibition incubated for 10 days; type: functional; details: A204, 240 h, time 10 day; how it was run: as §2
SW 962 = assay: Antiproliferative activity against human SW 962 cells assessed as cell growth inhibition incubated for 10 days; type: functional; details: SW 962, 240 h, time 10 day
[4] = biological target: Protein arginine N-methyltransferase 5 (Homo sapiens) (UniProt O14744); assay: Inhibition of PRMT5 in human Z138 cells assessed as effect on snRNP B1 level by measuring fold change by LC-MS/MS analysis relative to control; type: cell-based
Protein arginine N-methyltransferase 5 (Homo sapiens), sequence (O14744 whole entry): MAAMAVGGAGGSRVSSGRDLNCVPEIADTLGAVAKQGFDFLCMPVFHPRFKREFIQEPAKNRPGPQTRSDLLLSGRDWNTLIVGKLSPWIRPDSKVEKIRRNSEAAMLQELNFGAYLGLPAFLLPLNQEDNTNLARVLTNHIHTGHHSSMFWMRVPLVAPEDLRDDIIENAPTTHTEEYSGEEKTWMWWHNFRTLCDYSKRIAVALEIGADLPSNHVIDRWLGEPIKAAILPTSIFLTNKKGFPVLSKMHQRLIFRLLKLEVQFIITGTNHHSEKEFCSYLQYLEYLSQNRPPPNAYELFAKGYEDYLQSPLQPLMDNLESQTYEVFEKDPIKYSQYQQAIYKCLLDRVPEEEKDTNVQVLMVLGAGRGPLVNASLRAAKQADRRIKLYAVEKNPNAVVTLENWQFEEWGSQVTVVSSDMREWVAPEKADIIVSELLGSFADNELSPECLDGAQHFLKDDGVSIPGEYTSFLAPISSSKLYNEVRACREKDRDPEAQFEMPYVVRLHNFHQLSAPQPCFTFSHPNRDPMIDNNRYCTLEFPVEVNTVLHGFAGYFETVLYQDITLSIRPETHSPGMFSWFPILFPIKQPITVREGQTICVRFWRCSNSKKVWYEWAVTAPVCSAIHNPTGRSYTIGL

[5] = biological target: Protein arginine N-methyltransferase 5 (Homo sapiens) (UniProt O14744); assay: Inhibition of PRMT5 in human Z138 cells assessed as MDM4 splicing at 8 to 1000 nM incubated for 3 days by RT-PCR analysis; type: cell-based; details: dose 8-1000 nM, time 3.0 day
[6] = biological target: Protein arginine N-methyltransferase 5 (Homo sapiens) (UniProt O14744); assay: Inhibition of PRMT5 in p53 knockout human Z138 cells at 1 to 100000 nM incubated for 3 to 6 days; type: cell-based; details: dose 1-100000 nM, time 3-6 day

CC(=O)N1CCC(Nc2cc(C(=O)NC[C@H](O)CN3CCc4ccccc4C3)ncn2)CC1 [PEMRAMETOSTAT]
GI50 (SCaBER): 0.198 µM
Activity (JeKo-1): inactive
Activity (JVM-2): Dose-Dependent Effect
inhibition (Z-138 [1]): Active
inhibition (Z-138 [2]): Active

O=C(NC[C@H](O)CN1CCc2ccccc2C1)c1ccnc(NC2CCC2)c1
GI50 (JAR): 0.485 µM
GI50 (SW1417): 0.773 µM
GI50 (DB): 0.00251 µM
GI50 (SR): 0.275 µM
GI50 (AN3-CA): 0.254 µM
GI50 (HEC-1-A): 2.44 µM
GI50 (KLE): 10 µM
GI50 (AGS): 2.03 µM
GI50 (SW1088): 0.0405 µM
GI50 (786-0): 0.0203 µM
GI50 (Hs 294T): 0.0123 µM
GI50 (SK-MEL3): 0.181 µM
GI50 (A-375): 0.0796 µM
GI50 (MC-IXC): 0.615 µM
GI50 (SK-N-DZ): 0.257 µM
GI50 (OVCAR-3): 0.0514 µM
GI50 (PANC-1): 0.165 µM
GI50 [3]: 0.142 µM
GI50 (MES-SA): 0.072 µM
GI50 (A204): 0.223 µM
GI50 (SW 962): 0.203 µM
fold change (FC) [4]: -16.8
inhibition [5]: Active
inhibition [6]: Active
